Laboratory results: ChEMBL document CHEMBL1147665, “Design, synthesis, and biological evaluation of 4-alkyliden-beta lactams: new products with promising antibiotic activity against resistant bacteria” (J Med Chem, 2006)
≈ marks a conversion by molar mass, not a printed value.

Experiments:
[1] = system: Streptococcus pyogenes; test: Antibacterial activity against Streptococcus pyogenes; format: functional
In short: (§1)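 Broth microdilution MIC per CLSI guidelines in Mueller-Hinton broth: serial 2-fold dilutions, inoculum 5 × 10⁵ CFU/mL in equal volume, 35 °C for 16-20 h. MIC = lowest concentration with no visible turbidity. Recent clinical isolates (43 total, Gram-positive and Gram-negative); values given as MIC ranges, MIC₅₀ and MIC₉₀ per species.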

[2] = system: Streptococcus pneumoniae; test: Antibacterial activity against Streptococcus pneumoniae; format: functional; in short: as §1
[3] = system: Enterococcus; test: Antibacterial activity against Enterococcus spp; format: functional; in short: as §1
[4] = system: Staphylococcus aureus; test: Antibacterial activity against methicillin-resistant Staphylococcus aureus; format: functional
In short: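 Clinical isolates (3 MRSA in a 43-strain panel). Broth microdilution per CLSI, serial 2-fold dilutions in Mueller-Hinton broth, inoculum 5 × 10⁵ CFU/mL, 35 °C for 16-20 h. MIC = lowest concentration with no visible turbidity; reported as MIC range, MIC₅₀ and MIC₉₀ across isolates.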

[5] = system: Staphylococcus aureus; test: Antibacterial activity against methicillin-susceptible Staphylococcus aureus; format: functional; in short: as §1
[6] = system: Staphylococcus epidermidis; test: Antibacterial activity against Staphylococcus epidermidis; format: functional; in short: as §1
[7] = system: Haemophilus influenzae; test: Antibacterial activity against Haemophilus influenzae; format: functional; in short: as §1
[8] = Viability of human TPC1 cell line at 128 uM after 3 hrs; format: cell-based; conditions: TPC1 cells, read-out: Activity
In short: (§2)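 Human TPC1 cells seeded at 40 000/well in supplemented DMEM, grown overnight at 37 °C, 5% CO₂. Fresh medium with compound (0-128 µM, 2-fold steps), six parallel wells per concentration and controls, exposed 3, 6 or 21 h. MTT (5 mg/mL stock diluted 1:15 in medium) for 3 h, acidified 2-propanol solubilization, OD 600 nm; viability relative to control.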

[9] = Viability of human TPC1 cell line at 8 uM after 21 hrs; format: cell-based; conditions: TPC1 cells, read-out: Activity; in short: as §2
[10] = Viability of human TPC1 cell line at 128 uM after 21 hrs; format: cell-based; conditions: TPC1 cells, read-out: Activity; in short: as §2
[11] = Viability of human TPC1 cell line at 32 uM after 21 hrs; format: cell-based; conditions: TPC1 cells, read-out: Activity; in short: as §2

O=C(/C=C1\NC(=O)[C@@H]1Cl)OCc1ccccc1
MIC50 [1]: 32 µg/mL (≈ 127 µM) | MIC90 [1]: 128 µg/mL (≈ 509 µM) | MIC50 [2]: 128 µg/mL (≈ 509 µM) | MIC90 [2]: 128 µg/mL (≈ 509 µM) | MIC50 [3]: 16 µg/mL (≈ 63.6 µM) | MIC90 [3]: 16 µg/mL (≈ 63.6 µM) | MIC50 [4]: 16 µg/mL (≈ 63.6 µM) | MIC90 [4]: 32 µg/mL (≈ 127 µM) | MIC50 [5]: 8 µg/mL (≈ 31.8 µM) | MIC90 [5]: 16 µg/mL (≈ 63.6 µM) | MIC50 [6]: 8 µg/mL (≈ 31.8 µM) | MIC90 [6]: 32 µg/mL (≈ 127 µM) | MIC50 [7]: 1 µg/mL (≈ 3.97 µM) | MIC90 [7]: 2 µg/mL (≈ 7.95 µM) | viability at 3 h, 128 µM [8]: 48% | viability at 21 h, 8 µM [9]: 81% | viability at 21 h, 128 µM [10]: 23%

COc1cc(C(=O)O[C@H](C)[C@H]2C(=O)N/C2=C\C(=O)OCc2ccccc2)cc(OC)c1O
MIC50 [1]: 128 µg/mL (≈ 290 µM) | MIC90 [1]: 128 µg/mL (≈ 290 µM) | MIC50 [2]: 128 µg/mL (≈ 290 µM) | MIC90 [2]: 128 µg/mL (≈ 290 µM) | MIC50 [3]: 128 µg/mL (≈ 290 µM) | MIC90 [3]: > 128 µg/mL | MIC50 [4]: 32 µg/mL (≈ 72.5 µM) | MIC90 [4]: 64 µg/mL (≈ 145 µM) | MIC50 [5]: 16 µg/mL (≈ 36.2 µM) | MIC90 [5]: 128 µg/mL (≈ 290 µM) | MIC50 [6]: 2 µg/mL (≈ 4.53 µM) | MIC90 [6]: 64 µg/mL (≈ 145 µM) | MIC50 [7]: 64 µg/mL (≈ 145 µM) | MIC90 [7]: 128 µg/mL (≈ 290 µM) | viability at 21 h, 128 µM [10]: 64% | viability at 21 h, 32 µM [11]: 81%

C[C@@H](O)[C@H]1C(=O)N2C(C(=O)O)=C(SCCNC=N)C[C@H]12 [IMIPENEM ANHYDROUS]
MIC50 [1]: < 0.06 µg/mL | MIC90 [1]: < 0.06 µg/mL | MIC50 [2]: 0.12 µg/mL (≈ 0.401 µM) | MIC90 [2]: 1 µg/mL (≈ 3.34 µM) | MIC50 [3]: 0.5 µg/mL (≈ 1.67 µM) | MIC90 [3]: > 128 µg/mL | MIC50 [4]: 64 µg/mL (≈ 214 µM) | MIC90 [4]: 128 µg/mL (≈ 428 µM) | MIC50 [5]: < 0.06 µg/mL | MIC90 [5]: < 0.06 µg/mL | MIC50 [6]: < 0.06 µg/mL | MIC90 [6]: 1 µg/mL (≈ 3.34 µM) | MIC50 [7]: < 0.06 µg/mL | MIC90 [7]: 0.12 µg/mL (≈ 0.401 µM)

CCOC(=O)/C=C1/NC(=O)[C@@H]1[C@@H](C)O[Si](C)(C)C(C)(C)C
MIC50 [1]: 128 µg/mL (≈ 408 µM) | MIC90 [1]: 128 µg/mL (≈ 408 µM) | MIC50 [2]: 128 µg/mL (≈ 408 µM) | MIC90 [2]: 128 µg/mL (≈ 408 µM) | MIC50 [3]: > 128 µg/mL | MIC90 [3]: > 128 µg/mL | MIC50 [4]: 128 µg/mL (≈ 408 µM) | MIC50 [5]: > 128 µg/mL | MIC90 [5]: > 128 µg/mL | MIC50 [6]: 128 µg/mL (≈ 408 µM) | MIC90 [6]: 128 µg/mL (≈ 408 µM) | MIC50 [7]: 128 µg/mL (≈ 408 µM) | MIC90 [7]: 128 µg/mL (≈ 408 µM)

C[C@@H](O)[C@H]1C(=O)N2C(C(=O)O)=C(S[C@@H]3CN[C@H](C(=O)N(C)C)C3)[C@H](C)[C@H]12 [MEROPENEM]
MIC50 [1]: < 0.06 µg/mL | MIC90 [1]: < 0.06 µg/mL | MIC50 [2]: < 0.06 µg/mL | MIC90 [2]: 2 µg/mL (≈ 5.22 µM) | MIC50 [3]: 2 µg/mL (≈ 5.22 µM) | MIC90 [3]: > 128 µg/mL | MIC50 [4]: 32 µg/mL (≈ 83.4 µM) | MIC90 [4]: 32 µg/mL (≈ 83.4 µM) | MIC50 [5]: < 0.06 µg/mL | MIC90 [5]: < 0.06 µg/mL | MIC50 [6]: < 0.12 µg/mL | MIC90 [6]: 64 µg/mL (≈ 167 µM) | MIC50 [7]: < 0.06 µg/mL | MIC90 [7]: < 0.06 µg/mL

C[C@@H](O[Si](C)(C)C(C)(C)C)[C@H]1C(=O)N/C1=C/C(=O)OCc1ccccc1
MIC50 [1]: 64 µg/mL (≈ 170 µM) | MIC90 [1]: 64 µg/mL (≈ 170 µM) | MIC50 [2]: 32 µg/mL (≈ 85.2 µM) | MIC90 [2]: 32 µg/mL (≈ 85.2 µM) | MIC50 [3]: 64 µg/mL (≈ 170 µM) | MIC90 [3]: 64 µg/mL (≈ 170 µM) | MIC50 [4]: > 128 µg/mL | MIC50 [5]: 128 µg/mL (≈ 341 µM) | MIC90 [5]: > 128 µg/mL | MIC50 [6]: 128 µg/mL (≈ 341 µM) | MIC90 [6]: > 128 µg/mL | MIC50 [7]: 128 µg/mL (≈ 341 µM) | MIC90 [7]: 128 µg/mL (≈ 341 µM)

CC1(C)S[C@@H]2[C@H](NC(=O)[C@H](N)c3ccc(O)cc3)C(=O)N2[C@H]1C(=O)O [AMOXICILLIN]
MIC50 [1]: < 0.06 µg/mL | MIC90 [1]: < 0.06 µg/mL | MIC50 [2]: 0.12 µg/mL (≈ 0.328 µM) | MIC90 [2]: 8 µg/mL (≈ 21.9 µM) | MIC50 [3]: 2 µg/mL (≈ 5.47 µM) | MIC90 [3]: 2 µg/mL (≈ 5.47 µM) | MIC50 [4]: 64 µg/mL (≈ 175 µM) | MIC90 [4]: 128 µg/mL (≈ 350 µM) | MIC50 [5]: 1 µg/mL (≈ 2.74 µM) | MIC90 [5]: 8 µg/mL (≈ 21.9 µM) | MIC50 [6]: 1 µg/mL (≈ 2.74 µM) | MIC90 [6]: 4 µg/mL (≈ 10.9 µM) | MIC50 [7]: 1 µg/mL (≈ 2.74 µM) | MIC90 [7]: 64 µg/mL (≈ 175 µM)

CCOC(=O)/C=C1\NC(=O)[C@@H]1Cl
MIC50 [1]: 128 µg/mL (≈ 675 µM) | MIC90 [1]: 128 µg/mL (≈ 675 µM) | MIC50 [2]: 128 µg/mL (≈ 675 µM) | MIC90 [2]: 128 µg/mL (≈ 675 µM) | MIC50 [3]: > 128 µg/mL | MIC90 [3]: > 128 µg/mL | MIC50 [4]: 128 µg/mL (≈ 675 µM) | MIC90 [4]: 128 µg/mL (≈ 675 µM) | MIC50 [5]: 32 µg/mL (≈ 169 µM) | MIC90 [5]: 64 µg/mL (≈ 338 µM) | MIC50 [6]: 16 µg/mL (≈ 84.4 µM) | MIC90 [6]: 32 µg/mL (≈ 169 µM) | MIC50 [7]: 32 µg/mL (≈ 169 µM) | MIC90 [7]: 32 µg/mL (≈ 169 µM)

COc1cc(C(=O)O[C@H](C)[C@H]2C(=O)N/C2=C\C(=O)OCc2ccccc2)cc(OC)c1OC
MIC50 [1]: 128 µg/mL (≈ 281 µM) | MIC90 [1]: > 128 µg/mL | MIC50 [2]: > 128 µg/mL | MIC90 [2]: > 128 µg/mL | MIC50 [3]: 128 µg/mL (≈ 281 µM) | MIC90 [3]: > 128 µg/mL | MIC50 [4]: 128 µg/mL (≈ 281 µM) | MIC90 [4]: 128 µg/mL (≈ 281 µM) | MIC50 [5]: 8 µg/mL (≈ 17.6 µM) | MIC90 [5]: 16 µg/mL (≈ 35.1 µM) | MIC50 [6]: 4 µg/mL (≈ 8.78 µM) | MIC90 [6]: 16 µg/mL (≈ 35.1 µM) | MIC50 [7]: > 128 µg/mL | MIC90 [7]: > 128 µg/mL

O=C(O)/C=C1\NC(=O)[C@@H]1Cl
MIC50 [1]: 16 µg/mL (≈ 99 µM) | MIC90 [1]: 128 µg/mL (≈ 792 µM) | MIC50 [2]: 128 µg/mL (≈ 792 µM) | MIC90 [2]: 128 µg/mL (≈ 792 µM) | MIC50 [3]: 128 µg/mL (≈ 792 µM) | MIC90 [3]: > 128 µg/mL | MIC50 [4]: 128 µg/mL (≈ 792 µM) | MIC90 [4]: 128 µg/mL (≈ 792 µM) | MIC50 [5]: 32 µg/mL (≈ 198 µM) | MIC90 [5]: 64 µg/mL (≈ 396 µM) | MIC50 [6]: 64 µg/mL (≈ 396 µM) | MIC90 [6]: 64 µg/mL (≈ 396 µM) | MIC50 [7]: 64 µg/mL (≈ 396 µM) | MIC90 [7]: 64 µg/mL (≈ 396 µM)

CO/N=C(\C(=O)N[C@@H]1C(=O)N2C(C(=O)O)=C(CSc3nc(=O)c(O)nn3C)CS[C@H]12)c1csc(N)n1 [CEFTRIAXONE]
MIC50 [1]: < 0.06 µg/mL | MIC90 [1]: < 0.06 µg/mL | MIC50 [2]: 0.12 µg/mL (≈ 0.216 µM) | MIC90 [2]: 2 µg/mL (≈ 3.61 µM) | MIC50 [3]: > 128 µg/mL | MIC90 [3]: > 128 µg/mL | MIC50 [4]: > 128 µg/mL | MIC90 [4]: > 128 µg/mL | MIC50 [5]: 2 µg/mL (≈ 3.61 µM) | MIC90 [5]: 2 µg/mL (≈ 3.61 µM) | MIC50 [6]: 8 µg/mL (≈ 14.4 µM) | MIC90 [6]: 32 µg/mL (≈ 57.7 µM) | MIC50 [7]: < 0.06 µg/mL | MIC90 [7]: 0.12 µg/mL (≈ 0.216 µM)
